From ChEMBL document CHEMBL4706645, “The discovery of novel small molecule allosteric activators of aldehyde dehydrogenase 2” (Eur J Med Chem, 2021) come the findings set out here.

The source made the active and inactive calls. No cut-off for these calls is given here.

Assay [1] deals with T1, Aldehyde dehydrogenase, mitochondrial (Homo sapiens) (UniProt P05091).
T1 sequence (whole entry): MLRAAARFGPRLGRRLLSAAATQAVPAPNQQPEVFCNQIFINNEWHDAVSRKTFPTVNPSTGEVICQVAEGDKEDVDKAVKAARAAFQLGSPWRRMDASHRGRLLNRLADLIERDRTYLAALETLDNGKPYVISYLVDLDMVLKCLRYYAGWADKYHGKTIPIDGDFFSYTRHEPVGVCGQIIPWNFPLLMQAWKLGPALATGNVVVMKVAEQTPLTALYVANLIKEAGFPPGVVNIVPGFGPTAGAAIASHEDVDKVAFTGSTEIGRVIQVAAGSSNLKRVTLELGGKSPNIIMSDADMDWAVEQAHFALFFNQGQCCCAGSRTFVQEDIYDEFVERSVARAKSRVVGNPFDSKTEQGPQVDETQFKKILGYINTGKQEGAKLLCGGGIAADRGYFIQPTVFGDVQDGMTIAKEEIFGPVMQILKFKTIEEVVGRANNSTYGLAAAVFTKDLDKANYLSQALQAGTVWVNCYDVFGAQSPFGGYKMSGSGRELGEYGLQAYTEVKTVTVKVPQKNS
Nature of the assay: Allosteric activation of recombinant human full-length ALDH2 (18 to 517 residues) expressed in Escherichia coli at 100 uM using acetaldehyde as substrate measured after 3 hrs in presence of NAD+ by […] relative to Alda-1. The method, boiled down:
(§1)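 Read-out is absorbance at 450 nm, taken at room temperature. Starting concentrations are 5 mg/ml ALDH2, 25 mM acetaldehyde and 1 mM NAD+. Activity is the change in absorbance per minute (SlopeOD450). Maximum fold activation is calculated from ALDH2 activity with compound and corrected by the activity of the Alda-1 reference.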

Assay [2] has as its target T2, Aldehyde dehydrogenase, mitochondrial (Homo sapiens, UniProt P05091).
T2 sequence (P05091 whole entry): T1 sequence (whole entry)
Kind of assay: Allosteric activation of recombinant human full-length ALDH2 (18 to 517 residues) expressed in Escherichia coli using acetaldehyde as substrate measured after 3 hrs in presence of NAD+ by […]. The method, boiled down: as §1

For assay [3], the system named is Rattus norvegicus. Kind of assay: Protection against middle cerebral artery occlusion-induced Sprague-Dawley rat model of ischemic stroke-like event assessed as reduction in brain infarct size at 64 ug, icv pretreated for 5 mins followed by MCAO surgery for 2 hrs and subsequent reperfusion for 24 hrs by TCC staining based assay relative to control. The conditions noted are these: dose 64 µg; time 26.0833 hrs; 26.08 h. It counts as functional. More on the design: scale not given: the % may be the effect or the level left.

In assay [4] the test system is Rattus norvegicus. Kind of assay: Protection against middle cerebral artery occlusion-induced Sprague-Dawley rat model of ischemic stroke-like event assessed as reduction in brain infarct size at 50 ug, icv pretreated for 5 mins followed by MCAO surgery for 2 hrs and subsequent reperfusion for 24 hrs by TCC staining based assay. It counts as functional, organism-based. The conditions noted are these: dose 50.0 µg, time 26.08333 hrs.

On to `COc1ccc(CNc2ccc(N3CCOCC3)c(C(=O)NCC3(O)CC3)c2)cc1F`, for which, in assay [1] (filed as activator), the fold change (FC) turned out to be 97%. Still for that read-out and setting: with `COc1ccc(CNc2ccc(N3CCOCC3)c(C(=O)NCC(C)(C)F)c2)cc1F` the figure was 101%. Consider `COc1ccc(CNc2ccc(N3CCCCC3)c(C(=O)NCC3CC3)c2)cc1F`, for which the “fold change (FC)” value in assay [1] was “inactive”. Turning to `COc1ccc(CNc2ccc(C3CCOCC3)c(C(=O)NCC3CC3)c2)cc1F`, the fold change (FC) in assay [1] (filed as activator) is 53%. With `COc1ccc(CNc2ccc(-c3ccccc3)c(C(=O)NCC3CC3)c2)cc1F`, the fold change (FC) in assay [1] amounted to 3%. Consider `COc1ccc(CNc2ccc(N3CCOCC3)c(C(=O)NCC(C)(C)C)c2)cc1F`, for which the fold change (FC) in assay [1] (filed as activator) worked out at 59%.

For the molecule `COc1ccc(CN(C(C)=O)c2ccc(N3CCOCC3)c(C(=O)NCC(C)(C)O)c2)cc1F`, the “fold change (FC)” value in assay [1] is “inactive”. Same read-out and setting: with `O=C(CCC(=O)OCC(=O)c1ccccc1Cl)Nc1ccc(Cl)cc1` the figure was 6%. Turning to `CCCNC(=O)c1cc(NCc2ccc(OC)c(F)c2)ccc1N1CCOCC1`, the fold change (FC) in assay [1] (filed as activator) was found to be 97%. Turning to `COc1ccc(CNc2ccc(N3CCC(F)(F)CC3)c(C(=O)NCC3CC3)c2)cc1F`, the fold change (FC) in assay [1] was determined as 12%. In the case of `COc1ccc(CNc2cccc(C(=O)NCC3CC3)c2)cc1F`, in assay [1] (filed as activator), the fold change (FC) is 56%. As to `COc1ccc(CN(C)c2ccc(N3CCOCC3)c(C(=O)NCC3CC3)c2)cc1F`, the “fold change (FC)” value in assay [1] is “inactive”. On to `O=C(O)c1cc(NCc2ccc(Cl)c(Cl)c2)ccc1N1CCOCC1`, for which the fold change (FC) in assay [1] was 9%. For the molecule `CCNC(=O)c1cc(NCc2ccc(OC)c(F)c2)ccc1N1CCOCC1`, the fold change (FC) in assay [1] (filed as activator) was determined as 63%. Still for that read-out and setting: the value for `COc1ccc(CNc2ccc(N3CCC(O)CC3)c(C(=O)NCC3CC3)c2)cc1F` was 80%. For the molecule `COc1ccc(CNc2ccc(N3CCOCC3)c(C(=O)NCC(C)(C)O)c2)cc1F`, the fold change (FC) in assay [1] (filed as activator) came out at 120%. For `COc1ccc(C(=O)Nc2ccc(N3CCOCC3)c(C(=O)NCC3CC3)c2)cc1F`, the “fold change (FC)” value in assay [1] is “inactive”. In the case of `COc1ccc(CNc2ccc(N3CCOCC3)c(C(=O)NC3CC3)c2)cc1F`, the fold change (FC) in assay [1] (filed as activator) was 94%. For `Clc1cc(NCc2ccc3c(c2)OCO3)ccc1N1CCOCC1`, in assay [1], the “fold change (FC)” value is “inactive”.

Take `Clc1ccc(NCc2ccc3c(c2)OCO3)cc1Cl`: the “fold change (FC)” value in assay [1] is “inactive”. As to `COc1ccc(CNc2ccc(N3CCOCC3)c(C(=O)NCC(C)C)c2)cc1F`, the fold change (FC) in assay [1] (filed as activator) is 92%. For `COc1ccc(CN(C(C)=O)c2ccc(N3CCOCC3)c(C(=O)NCC3(O)CC3)c2)cc1F`, the “fold change (FC)” value in assay [1] is “inactive”. In general, EC50 refers to the concentration that produces a half-maximal response. Take `COc1ccc(CNc2ccc(N3CCOCC3)c(C(=O)NCC3CC3)c2)cc1F`: the EC50 in assay [2] is 17.9 µM. The fold change (FC) in assay [1] (filed as activator) came to 104%. Also, in the assay with Rattus norvegicus [3], the Activity turned out to be 70%.

Regarding `O=C(NCc1ccc2c(c1)OCO2)c1c(Cl)cccc1Cl`, the EC50 in assay [2] stood at 4.3 µM. Also, in the assay on Rattus norvegicus [4], the result was Active. In the case of `CCOC(=O)c1cc(NCc2ccc3c(c2)OCO3)ccc1N1CCOCC1`, in assay [1] (filed as activator), the fold change (FC) was 64%. On to `O=C(O)c1cc(NCc2ccc3c(c2)OCO3)ccc1Cl`, for which the “fold change (FC)” value in assay [1] was “inactive”. With `CNC(=O)c1cc(NCc2ccc(OC)c(F)c2)ccc1N1CCOCC1`, in assay [1] (filed as activator), the fold change (FC) was 52%. With `Fc1ccc(NCc2ccc3c(c2)OCO3)cc1`, the “fold change (FC)” value in assay [1] was “inactive”. On to `COc1ccc(CNc2ccc(N3CCOCC3)c(C(=O)NCC3CCCC3)c2)cc1F`, for which, in assay [1] (filed as activator), the fold change (FC) came to 51%. Still for that read-out and setting: the value for `COc1ccc(CNc2ccc(N3CCOCC3)c(C(=O)N3CCCCC3)c2)cc1F` was 66%. Turning to `COc1ccc(CNc2ccc(N3CCC(F)CC3)c(C(=O)NCC3CC3)c2)cc1F`, the “fold change (FC)” value in assay [1] is “inactive”.

On to `COc1ccc(CNc2ccc(N3CCOCC3)c(C(=O)NCC3CCCCC3)c2)cc1F`, for which the fold change (FC) in assay [1] (filed as activator) was 80%. Same read-out and setting: the value for `COc1ccc(CNc2ccc(N3CCOCC3)c(C(=O)NCC3CCC3)c2)cc1F` was 41%. `O=C(O)c1cc(NCc2ccc3c(c2)OCO3)ccc1N1CCOCC1`: the fold change (FC) in assay [1] was found to be 23%.
